Assay results taken from ChEMBL document CHEMBL1240430, “Design & synthesis of 2-(substituted aryloxy)-5-(substituted benzylidene)-3-phenyl-2,5-dihydro-1H-[1,2,4] triazin-6-one as potential anticonvulsant agents” (Eur J Med Chem, 2010).
Active and inactive are the calls of the source. No cut-off for these calls is given here.

How the values were obtained:
[1] = tested on: Mus musculus; assay: Anticonvulsant activity in ip dosed albino mouse assessed as protection against MES-induced seizures after 0.5 hrs; format: functional
Outline: (§1)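 Male albino mice (20-25 g) given test compounds i.p., suspended in 30% PEG 200, at 0.01 ml/g body weight, at 30, 100 and 300 mg/kg to 1–6 animals. Seizure protection checked 0.5 h and 4 h after dosing. Value is the minimal dose protecting 50% or more of animals.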

[2] = tested on: Mus musculus; assay: Anticonvulsant activity in ip dosed albino mouse assessed as protection against scPTZ-induced seizures after 0.5 hrs; format: functional; outline: as §1
[3] = tested on: Mus musculus; assay: Anticonvulsant activity in ip dosed albino mouse assessed as protection against scPTZ-induced seizures after 4 hrs; format: functional; outline: as §1
[4] = tested on: Mus musculus; assay: Anticonvulsant activity in ip dosed albino mouse assessed as protection against MES-induced seizures after 4 hrs; format: functional; outline: as §1
[5] = tested on: Mus musculus; assay: Reduction of immobility time in albino Swiss mouse at 100 mg/kg, ip pretreated for 1 hrs by forced swimming test; format: functional; conditions: route intraperitoneal
[6] = Neurotoxicity against ip dosed albino mouse assessed as inability of animal to maintain equilibrium on rod for 1 min after 4 hrs by rotarod test; conditions: in vivo
[7] = Neurotoxicity against ip dosed albino mouse assessed as inability of animal to maintain equilibrium on rod for 1 min after 0.5 hrs by rotarod test; conditions: in vivo

SMILES | ED50 [1] [mg/kg] | ED50 [2] [mg/kg] | ED50 [3] | ED50 [4] | Time [5] [s] | TD50 at 4 h [6] [mg/kg] | TD50 at 0.5 h [7] [mg/kg]
Cc1ccc(/C=C2/N=C(c3ccccc3)N(C(=O)c3ccc(Cl)cc3)NC2=O)cc1 | 100 | 100 | 100 mg/kg | 300 mg/kg | – | – | –
O=C1NC(=O)C(c2ccccc2)(c2ccccc2)N1 [PHENYTOIN] | 30 | – | – | 30 mg/kg | – | – | –
O=C1NN(C(=O)c2ccccc2Cl)C(c2ccccc2)=N/C1=C/c1ccccc1Cl | 30 | 30 | 100 mg/kg | 30 mg/kg | 148.17 | 300 | 300
Cc1ccc(/C=C2/N=C(c3ccccc3)N(C(=O)c3ccc(C)cc3)NC2=O)cc1 | 100 | 30 | 30 mg/kg | 100 mg/kg | 145.83 | – | 300
Cc1ccc(C(=O)N2NC(=O)/C(=C\c3ccc(O)cc3)N=C2c2ccccc2)cc1 | 30 | 100 | 300 mg/kg | 100 mg/kg | 147.33 | – | –
O=C1NN(C(=O)c2ccc(Cl)cc2)C(c2ccccc2)=N/C1=C/c1ccccc1 | 100 | 100 | 300 mg/kg | 300 mg/kg | – | 300 | 300
O=C1NN(C(=O)c2ccc(F)cc2)C(c2ccccc2)=N/C1=C/c1ccc(O)cc1 | 300 | 300 | inactive | inactive | – | – | –
CCCC(CCC)C(=O)[O-].[Na+] [VALPROATE SODIUM] | – | 300 | inactive | – | – | – | –
COc1ccc(/C=C2/N=C(c3ccccc3)N(C(=O)c3ccc(Cl)cc3)NC2=O)cc1 | 100 | 100 | 300 mg/kg | inactive | – | 300 | 300
Cc1ccc(/C=C2/N=C(c3ccccc3)N(C(=O)Cc3ccc(Cl)cc3)NC2=O)cc1 | 100 | 100 | 300 mg/kg | 300 mg/kg | – | 300 | 300
NC(=O)N1c2ccccc2C=Cc2ccccc21 [CARBAMAZEPINE] | – | – | – | – | 169 | – | –
Cc1ccc(/C=C2/N=C(c3ccccc3)N(C(=O)COc3ccccc3)NC2=O)cc1 | 300 | 300 | inactive | 300 mg/kg | – | – | –
COc1ccc(/C=C2/N=C(c3ccccc3)N(C(=O)c3ccc(C)cc3)NC2=O)cc1 | 100 | 30 | 30 mg/kg | 100 mg/kg | 151.5 | 300 | 300
